Results from publication PMC6977340 (Clinical Pharmacology and Therapeutics, 2019).
Converted amounts (≈) assume the structure as drawn.

Legend:
Aβ42 = conditions: cited from earlier work
CSF Aβ40 [1] = conditions: multiple-ascending doses over 28 days, healthy subjects ref 32; cited from earlier work
Aβ38 = conditions: cited from earlier work
Aβ37 = conditions: cited from earlier work
[2] = system: Aβ42 within the brain and CSF; conditions: acute oral administration ref 36; cited from earlier work
CSF Aβ37 = assay: PK/PD indirect-response model, CSF Aβ37; format: in vivo, human
How it was run: (§1)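 Population PK/PD fit in NONMEM (FOCE with interaction) for healthy adults. Inputs: serial CSF via lumbar catheter, 2 h predose to 36 h after one fasted oral 150 or 300 mg dose; single lumbar punctures at baseline and day 14 in 40–360 mg q.d. cohorts. Fixed two-compartment PK gave individual plasma concentrations. Indirect-response model: sigmoid inhibition (Aβ40/42) or stimulation (Aβ37/38) of production, with kout turnover. Fixed placebo-drift terms.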

CSF Aβ38 = assay: PK/PD indirect-response model, CSF Aβ38; format: in vivo, human
How it was run: as §1

[3] = system: Aβ42, Aβ40, Aβ37 and Aβ38; conditions: cited from earlier work
[4] = Safety/tolerability, B7991002 multiple-ascending dose study; format: in vivo, human; conditions: doses up to 360 mg q.d. for up to 14 days, healthy young and elderly subjects
How it was run: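 Healthy subjects aged 18–55 and elderly subjects aged 65–85 took oral doses once daily for 14 days, with about 10 per cohort and placebo control. Dosing was fasted on days 1, 7 and 14, otherwise >1 h from breakfast. Investigators recorded adverse events with severity and causality, plus laboratory tests, physical examinations, ECG monitoring and vital signs.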

[5] = Plasma and CSF pharmacokinetics, B7991002 multiple dose; format: in vivo, human; conditions: for PF-06648671 concentration in CSF, mean: day 14, nonelderly
[6] = Plasma pharmacokinetics, B7991001 single-ascending dose incl. food effect; format: in vivo, human; conditions: 120 mg fed vs fasted
CSF Aβ40 [7] = assay: PK/PD indirect-response model, CSF Aβ40; format: in vivo, human
How it was run: as §1

Notch = conditions: cell-based assays ref 36; cited from earlier work
CSF Aβ42 = assay: PK/PD indirect-response model, CSF Aβ42; format: in vivo, human
How it was run: as §1

plasma Aβ = assay: Plasma Aβ levels after single doses; format: in vivo, human; conditions: following single doses
[8] = multiple-ascending doses over 28 days, healthy subjects ref 32
[9] = single dosing, healthy subjects ref 33

Compound: COc1nc(/C=C/c2nc3n(n2)CCC[C@H]3c2ccccc2C(F)(F)F)ccc1-n1cnc(C)c1 [E2212]
- Decrease in Aβ42 AUC0–24 hours values (Aβ42; single-ascending doses ref 35): up to 44.1%

Compound: CNc1nc(Nc2ccc(-n3cnc(C)n3)c(OC)c2)nc2c1CC[C@H]2c1ccc(F)cc1 [BMS‐932481]
- Decrease in CSF Aβ42 (Aβ42; [8]): up to 77%
- Decrease in Aβ42 (Aβ42; [9]): up to 50%
- Decrease in CSF Aβ40 (CSF Aβ40 [1]): ≤ 74%
- Increase in CSF Aβ38 (Aβ38; [8]): ≤ 69%
- Increase in Aβ38 (Aβ38; [9]): ≤ 2 fold
- Increase in CSF Aβ37 (Aβ37; [8]): up to 545%
- Increase in Aβ37 (Aβ37; [9]): up to 12 fold

Compound: Cc1cn(-c2ccc3n(c2=O)CCN([C@@H](C)[C@@H]2CC[C@H](c4cc(F)c(Cl)cc4C(F)(F)F)O2)C3=O)cn1 [PF-06648671, 2‐[(1S)‐1‐{(2S,5R)‐5‐[4‐chloro‐5‐fluoro‐2‐(trifluoromethyl)phenyl]tetrahydrofuran‐2‐yl}ethyl]‐7‐(4‐methyl‐1H‐imidazol‐1‐yl)‐3,4‐dihydro‐2H‐pyrido[1,2‐a]pyrazine‐1,6‐dione]
- Effect on Aβ42 in animals [2]: reduced Aβ42 within the brain and CSF
- EC50 (CSF Aβ37; Homo sapiens, read-out: EC50, plasma concentration at half Emax, Aβ37): 1.28 µg/mL (≈ 2.38 µM)
- Emax, maximum response achievable, Aβ37 (CSF Aβ37; PK/PD model estimate): 5.63
- k out, first-order turnover constant of Aβ37 (CSF Aβ37; PK/PD model estimate): 0.0964 h⁻¹
- Predicted increase in CSF Aβ37 (CSF Aβ37; steady state, within simulated dose ranges): ≤ 500%
- EC50 (CSF Aβ38; Homo sapiens, read-out: EC50, plasma concentration at half Emax, Aβ38): 1.77 µg/mL (≈ 3.28 µM)
- k out, first-order turnover constant of Aβ38 (CSF Aβ38; PK/PD model estimate): 0.144 h⁻¹
- Emax, maximum response achievable, Aβ38 (CSF Aβ38; PK/PD model estimate, large uncertainty): 0.869
- Effect on Aβ species in cell-based assays [3]: reduced Aβ42 and Aβ40, with concomitant increases in Aβ37 and Aβ38
- Safety profile [4]: good safety profile
- PF-06648671 concentration in CSF, mean ([5]; 40 mg q.d., CV 81%): 3.49 ng/mL
- PF-06648671 concentration in CSF, mean ([5]; 360 mg q.d., CV 31%): 27.85 ng/mL
- CSF penetration ([5]; CSF:plasma ratio at day 14 about equal to unbound fraction): excellent CSF penetration
- Delay of median Tmax with food [6]: 3 h
- IC50 (CSF Aβ40 [7]; Homo sapiens, read-out: IC50, plasma concentration at half Imax, Aβ40): 1.23 µg/mL (≈ 2.28 µM)
- Imax, maximum inhibition achievable, Aβ40 (CSF Aβ40 [7]; PK/PD model estimate): 0.725
- k out, first-order turnover constant of Aβ40 (CSF Aβ40 [7]; PK/PD model estimate): 0.0835 h⁻¹
- Dose predicted to achieve an average 50% reduction in CSF Aβ40 (CSF Aβ40 [7]; steady state, PK/PD model): 250 mg q.d.
- Effect on cleavage of Notch or other substrates (Notch): without inhibiting the cleavage of Notch or other substrates
- Predicted reduction in CSF Aβ42 levels (CSF Aβ42; 75 mg): 50%
- Predicted reduction in CSF Aβ42 levels (CSF Aβ42; 300 mg): 65%
- IC50 (CSF Aβ42; Homo sapiens, read-out: IC50, plasma concentration at half Imax, Aβ42): 0.421 µg/mL (≈ 0.781 µM)
- Imax, maximum inhibition achievable, Aβ42 (CSF Aβ42; PK/PD model estimate): 0.744
- k out, first-order turnover constant of Aβ42 (CSF Aβ42; PK/PD model estimate): 0.121 h⁻¹
- Dose predicted to achieve an average 50% reduction in CSF Aβ42 (CSF Aβ42; steady state, PK/PD model): 75 mg q.d.
- Rebound effect of plasma Aβ levels over baseline (plasma Aβ): no rebound effect of plasma Aβ levels over baseline was observed
